Assay results as given in publication PMC6432617 (Chemical Science, 2019).

How the values were obtained:
neutrophil granules = conditions: ref column Ref. of Table 1 ([5], [8], [9], [42], [60], [61], [65], [75]–[93]); cited from earlier work
[1] = Photophysical study: fluorescence spectra and quantum yields; format: physicochemical; conditions: for solvatochromism Δmaxλem: various solvents, 50 μM
[2] = molecular target: bovine serum albumin (BSA) (Bos taurus, UniProt P02769); experiment: Protein-dependent fluorogenesis: titration of HAB with BSA in TRIS buffer; format: binding
bovine serum albumin (BSA), sequence (P02769 25-607): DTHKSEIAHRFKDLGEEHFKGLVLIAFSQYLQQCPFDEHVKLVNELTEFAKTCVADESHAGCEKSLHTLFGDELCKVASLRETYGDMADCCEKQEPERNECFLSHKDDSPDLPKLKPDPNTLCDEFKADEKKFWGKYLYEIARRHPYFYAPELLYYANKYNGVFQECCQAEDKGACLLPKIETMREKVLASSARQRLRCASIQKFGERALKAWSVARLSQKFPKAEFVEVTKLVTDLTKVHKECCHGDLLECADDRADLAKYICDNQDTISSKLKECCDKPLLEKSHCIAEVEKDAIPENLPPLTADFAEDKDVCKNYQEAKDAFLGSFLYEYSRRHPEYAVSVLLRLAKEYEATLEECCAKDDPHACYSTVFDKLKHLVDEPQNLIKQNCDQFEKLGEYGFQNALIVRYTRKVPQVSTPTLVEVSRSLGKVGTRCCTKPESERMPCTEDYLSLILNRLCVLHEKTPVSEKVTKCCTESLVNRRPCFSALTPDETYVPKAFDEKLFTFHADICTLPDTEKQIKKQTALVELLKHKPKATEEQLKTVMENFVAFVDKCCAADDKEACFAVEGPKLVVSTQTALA
In short: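 Probe at 50 μM in Tris buffer (Tris·HCl 10 mM, pH 7.0, NaCl 100 mM, MgCl2 5 mM) was titrated with BSA. Emission spectra were recorded at 360 nm excitation over 0–1 mg mL−1 BSA and at 420 nm excitation over 1–10 mg mL−1. Fluorescence turn-on was taken at 420 nm excitation with 10 mg ml−1 BSA.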

[3] = test system: zebrafish neutrophil granules; experiment: HAB labeling of live zebrafish embryos and larvae, confocal imaging; format: in vivo, zebrafish (Danio rerio)
In short: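 Wild-type AB or transgenic embryos/larvae (24 hpf to 6 dpf, 28.5 °C staging) were incubated 1 h in the dark at room temperature with probe at 10 μM in Volvic water, from a 10 mM DMSO stock; controls got 0.1% DMSO. For equilibrium imaging, larvae were anaesthetised (tricaine) and mounted in 1% low-melt agarose with probe. For diffusion imaging, larvae were washed and mounted probe-free. Confocal imaging was done at 23–26 °C: excitation 488 nm, emission 550–650 nm.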

myeloperoxidase = experiment: HAB labeling in myeloperoxidase knock-out; format: in vivo, zebrafish (Danio rerio); conditions: spotless mutant strain, equilibrium conditions
[4] = test system: lymphocytes, monocytes, erythrocytes and thrombocytes (platelets); experiment: HAB labeling of other human blood cell populations; format: cell-based; conditions: 10 μM, same conditions as purified neutrophils
In short: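 PBMC were taken from the top layer of the Percoll gradient used for neutrophil purification. Live lymphocytes, erythrocytes, monocytes and thrombocytes were imaged by confocal fluorescence and DIC with probe at 10 μM, using the same settings as for the neutrophils.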

[5] = log D7.4 partition coefficient, n-octanol / pH 7.4 PBS; format: physicochemical; conditions: from log D7.4 values
In short: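 Partition coefficients were measured between n-octanol and pH 7.4 phosphate-buffered saline at 20 °C, alongside reference chalcones.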

[6] = pKa prediction with ACD software; conditions: from predicted pKa 3.97
Caenorhabditis elegans = experiment: HAB labeling of live Caenorhabditis elegans; conditions: in vivo
[7] = test system: live primary human neutrophils; experiment: HAB labeling of live human primary neutrophils; format: cell-based; conditions: 10 μM
In short: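 Neutrophils were purified from human blood: plasma removal, dextran sedimentation of red cells, then a 51–42% Percoll gradient. Remaining red cells were cleared with CD235a beads. Cells went into RPMI/10 mM Hepes at 2 × 10^6 per mL and adhered 20 min at room temperature in glass-bottom dishes. Medium was replaced with probe at 1, 5 or 10 μM in RPMI/Hepes, followed by live confocal fluorescence and DIC imaging.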

zebrafish larvae [8] = experiment: Toxicity in live zebrafish larvae; format: in vivo, zebrafish (Danio rerio); conditions: up to 48 h incubation
zebrafish larvae [9] = experiment: Chalcone 18 alone in 72 hpf larvae, confocal imaging; format: in vivo, zebrafish (Danio rerio)
chemokine CXCL12a = conditions: 10 μM, zebrafish model ref [56]; cited from earlier work

## CC1(C)Nc2cccc3c(N=Nc4ccc(N=Nc5ccccc5)c5ccccc45)ccc(c23)N1 [Sudan Black B]
Neutrophil granules
  Histopermeability for live animal imaging: No (FA fixation in vivo)

## Nc1cccc2c(=O)[nH][nH]c(=O)c12 [Luminol]
Neutrophil granules
  Histopermeability for live animal imaging: No (in vitro only)

## Nc1cccc2ccc(/C=C/C(=O)c3ccccc3)cc12 [Compound 6, (E)-3-(8-aminonaphthalen-2-yl)-1-phenylprop-2-en-1-one]
[1]
  solvatochromism Δmaxλem: ~140 nm

## Nc1cccc2ccc(/C=C/C(=O)c3ccc(O)cc3)cc12 [HAB, (E)-3-(8-aminonaphthalen-2-yl)-1-(4-hydroxyphenyl)prop-2-en-1-one]
[2]
  bathochromic shift Δλem upon binding to BSA: 133 nm
  bathochromic shift Δλex upon binding to BSA: 60 nm
[2]; excitation 420 nm, BSA 10 mg ml^–1, HAB 50 μM
  fluorescence turn-on (FTO) upon binding to BSA: 21.5
[3]; 10 μM, 72 hpf larvae, confocal plus DIC
  compartment labeled within neutrophils: co-localize with neutrophil granules
[3]; 10 μM, 60 min, ventral tail of embryo
  developmental stage at which labeling first appeared: 32 hpf
[3]; 10 μM, Tg(mfap4:mCherry-F) 72 hpf larvae
  co-localization with macrophages: did not co-localize
[3]; 10 μM, Tg(mpx:GAL4/UAS-E1b:nsfB-mCherry) 72 hpf larvae
  co-localization with neutrophils: perfectly colocalized with all neutrophils
[3]; 1 or 4% formaldehyde, two hours, room temperature
  HAB labeling after or before formaldehyde fixation: failed to detect HAB labeling
myeloperoxidase
  labeling in myeloperoxidase knock-out larvae: qualitatively and quantitatively indistinguishable from wild-type larvae
[4]
  labeling of lymphocytes, monocytes, erythrocytes and thrombocytes: weakly to faintly labeled
[1]; toluene
  fold higher quantum yield than 5-amino regioisomer 12: ca. 20 fold
[1]
  solvatochromism Δmaxλem: ~140 nm
[5]
  fold more hydrophilic than 4′-deshydroxy congener 6: 2 fold
[6]
  basicity, fold lower than that of acidotropic amines: about 10^5 fold
Caenorhabditis elegans
  microscopic visualization in C. elegans: could not be microscopically visualized
[7]
  labeling of activated neutrophils: intense labeling of cells at the level of subcellular granular structures
  labeling of non-activated neutrophils: intense but diffuse fluorescent labeling
Zebrafish larvae [8]
  toxicity of HAB: absence of toxicity

## COC(=O)c1ccccc1C1c2ccc(N)cc2Oc2cc(N)ccc21 [Dihydrorhodamine 123]
Neutrophil granules
  Histopermeability for live animal imaging: No (in vitro only)

## COc1cc(/C=C/C(=O)c2ccc(Cl)cc2)ccc1O [Compound 18, 4-hydroxy-3-methoxy-4′-chlorochalcone]
Zebrafish larvae [9]; 100 μM, 72 hpf larvae
  type of staining: interstitial histological labeling
Zebrafish larvae [9]; 100 μM, 72 hpf larvae, excitation 488 nm
  fluorescence of 18 alone in larvae: green-yellow fluorescence
Zebrafish larvae [9]; even at high concentration
  cytopermeability: not cytopermeable
Chemokine CXCL12a
  biological effects as inhibitor of CXCL12a: moderate biological effects
  fluorescent detection by GFP filters: not fluorescently detected
